Experimental findings from ChEMBL document CHEMBL3994628, “Coumarin derivatives as potential antitumor agents: Growth inhibition, apoptosis induction and multidrug resistance reverting activity” (Eur J Med Chem, 2017) are described below.

Test [1] in a line: Growth inhibition of human LoVo/DX cells after 24 hrs by MTT assay. It is filed as functional, cell-based. A digest of the protocol:
(§1)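 Cells were plated at 2x10^4 cells/cm2 and grown in RPMI 1640 with 10% FBS and 2 mM glutamine at 37 °C. They were exposed for 24 h to 0.01-100 µM, diluted from a 10 mmol/L DMSO stock, in triplicate. MTT was then added at 0.2 mg/mL in PBS for 4 h and the formazan dissolved in DMSO. A540 was read and IC50 taken from the dose-response curve, mean ± SD. The ratio compares the IC50s of the two lines.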
Background: Tetrazolium assays rely on reduction of a dye to a coloured formazan, in cell work by metabolically active cells.

The test system of test [2] is LoVo. Nature of the test: Growth inhibition of human LoVo cells after 24 hrs by MTT assay. It is filed as functional, cell-based. The method in brief:
as §1

The species named for test [3] is Homo sapiens. Nature of the test: Inhibition of P-gp in human LoVo/DX cells assessed as reduction in Rhodamine123 efflux at 2.5 uM preincubated for 15 mins followed by Rhodamine123 addition measured after 1 hr by flow cytometry. It is filed as cell-based. The method in brief: (§2)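 LoVo/Dx cells at 3x10^5 cells/mL in serum-free, phenol red-free medium were preincubated at room temperature for 15 min at 2.5 or 10 µM. Rhodamine 123 was then added at 2 µM for 1 h at 37 °C in the dark. After a PBS wash, fluorescence was read by flow cytometry at 488 nm excitation and 530 nm emission. Mean control fluorescence was subtracted. Verapamil served as positive control. Data are mean ± SD of ≥3 experiments.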
On the technique in general: In flow cytometry, cells or beads pass a laser one at a time.

Test [4] is filed under the species Homo sapiens. The test can be described thus: Substrate activity at P-gp in human LoVo/DX cells assessed as ATP consumption at 10 uM after 2 hrs by ATPlite assay. Format: cell-based.
The test system of test [5] is LoVo/DX. The test can be described thus: Cell cycle arrest in human LoVo/DX cells assessed as accumulation at S phase after 24 hrs by propidium iodide staining based flow cytometry. Format: functional.
Test [6] deals with LoVo/DX. Nature of the test: Cytotoxic activity against human LoVo/DX cells after 24 hrs by phase contrast microscopic method. It is filed as functional, cell-based. The method in brief:
(§3)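 LoVo or LoVo/Dx cells were plated at 2x10^4 cells/cm2 in RPMI 1640 with 10% FBS and exposed for 24 h. Phase contrast microscopy was used to judge growth delay without cell death (cytostatic) or cell death, shown as floating cells (cytotoxic).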

Test [7] in a line: Selectivity ratio of IC50 for human LoVo/DX cells to IC50 for human LoVo cells. It is filed as functional. The method in brief: as §1
The species entered for test [8] is Homo sapiens. The test can be described thus: Inhibition of P-gp in human LoVo/DX cells assessed as reduction in Rhodamine123 efflux at 10 uM preincubated for 15 mins followed by Rhodamine123 addition measured after 1 hr by flow cytometry. It is filed as cell-based. The method in brief: as §2
Test [9] concerns LoVo. The test can be described thus: Cytotoxic activity against human LoVo cells after 24 hrs by phase contrast microscopic method. Format: functional, cell-based. The method in brief: as §3
For test [10], the system named is LoVo/DX. Nature of the test: Cytostatic activity against human LoVo/DX cells by phase contrast microscopic method. Format: functional, cell-based. The method in brief:
as §3

Test [11] concerns LoVo. Nature of the test: Cytostatic activity against human LoVo cells by phase contrast microscopic method. It is filed as functional, cell-based. A digest of the protocol: as §3
Test [12] deals with LoVo. Nature of the test: Cell cycle arrest in human LoVo cells assessed as accumulation at G2/M phase after 24 hrs by propidium iodide staining based flow cytometry. It is filed as functional.
In test [13] the test system is LoVo/DX. Nature of the test: Induction of apoptosis in human LoVo/DX cells assessed as caspase-activation using DEVD as substrate at cytotoxic concentration after 24 hrs by fluorimetric assay. Format: functional, cell-based. A digest of the protocol: (§4)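 After 24 h exposure at cytotoxic concentration, DEVD-hydrolysing caspase activity was measured fluorimetrically in cell extracts. Values are given as percentage increase over untreated control, set at 100%. Data are mean ± SD of at least three independent experiments.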

Test [14] deals with LoVo. Nature of the test: Cell cycle arrest in human LoVo cells assessed as accumulation at G0/G1 phase after 24 hrs by propidium iodide staining based flow cytometry. Format: functional.
Test [15] concerns LoVo. Nature of the test: Induction of apoptosis in human LoVo cells assessed as caspase-activation using DEVD as substrate at cytotoxic concentration after 24 hrs by fluorimetric assay relative to control. Format: functional. A digest of the protocol: as §4
In test [16] the test system is LoVo/DX. Nature of the test: Cell cycle arrest in human LoVo/DX cells assessed as accumulation at G0/G1 phase after 24 hrs by propidium iodide staining based flow cytometry. Format: functional.
Test [17] is filed under the species Homo sapiens. Nature of the test: Inhibition of P-gp in human LoVo/DX cells assessed as reduction in Rhodamine123 efflux at 2.5 to 10 uM preincubated for 15 mins followed by Rhodamine123 addition measured after 1 hr by flow cytometry relative to verapamil. It is filed as cell-based. The method in brief:
as §2

Test [18] concerns LoVo. The test can be described thus: Cell cycle arrest in human LoVo cells assessed as accumulation at G2/M phase at 3.5 to 7 uM after 24 hrs by propidium iodide staining based flow cytometry. Format: functional.
A short description of test [19]: Selectivity ratio of IC50 for human LoVo cells to IC50 for human LoVo/DX cells. It is filed as functional. A digest of the protocol: as §1
In test [20] the test system is LoVo/DX. The test can be described thus: Cell cycle arrest in human LoVo/DX cells assessed as accumulation at G0/G1 phase at 1.8 uM after 24 hrs by propidium iodide staining based flow cytometry. It is filed as functional.
For test [21], the system named is LoVo/DX. The test can be described thus: Cell cycle arrest in human LoVo/DX cells assessed as accumulation at G2/M phase at 3.6 uM after 24 hrs by propidium iodide staining based flow cytometry. It is filed as functional.
Test [22] can be described thus: Induction of apoptosis in human LoVo/DX cells assessed as caspase-activation using DEVD as substrate at cytotoxic concentration after 24 hrs by fluorimetric assay relative to sensitive LoVo cells. It is filed as functional.

pIC50: −log10 of the molar value. Active and inactive are the calls of the source. No cut-off for these calls is given here.

Usually pIC50 stands for the IC50 on a negative log10 scale, so that one unit is a factor of ten. High values mean a small IC50, low ones a large IC50. For `C#C/C(C)=C/COc1ccc2ccc(=O)oc2c1`, the pIC50 in test [1] was 4.15; in the test with LoVo [2], 4.32. In the test listed under Homo sapiens [3], the “P-gp inhibition (active/not active)” value is “inactive”.

As to `C/C(C#CCN1CCN(c2ccccc2)CC1)=C\COc1ccc2ccc(=O)oc2c1`, the results for the pIC50 (in test [1]; in the test on LoVo [2]) were 4.92 and 4.39, respectively. Also, the “P-gp inhibition (active/not active)” value in the test listed under Homo sapiens [3] is “Active”.

Consider `COc1ccc(CCN(C)CCCC(C#N)(c2ccc(OC)c(OC)c2)C(C)C)cc1OC` (stereo not given), for which, in the test listed under Homo sapiens [4], the result was Active.

On to `C/C(C#CCN1CCCCC1)=C\COc1ccc2ccc(=O)oc2c1`, for which the pIC50 in test [1] was 4.48; in the test with LoVo [2], 4.21. Further, in the test filed under Homo sapiens [3], the “P-gp inhibition (active/not active)” value is “Active”.

For `CC(C)=CCOc1ccc2ccc(=O)oc2c1` [7-PRENYLOXYCOUMARIN], the pIC50 was 4.30 in [1] and 4.52 with LoVo [2]. In addition, the “P-gp inhibition (active/not active)” value in the test filed under Homo sapiens [3] is “Active”.

Turning to `C/C(C#CCN1CCC(n2c(=O)[nH]c3ccccc32)CC1)=C\COc1ccc2ccc(=O)oc2c1`, the Activity entry in the test on LoVo/DX [5] was “Dose-dependent effect”; in the test with LoVo [12], “Dose-dependent effect”; in the test on LoVo [14] it was “Dose-dependent effect”; in the test on LoVo [15], 19%. Besides, the result in the test on LoVo/DX [6], in the test on LoVo [9], in the test on LoVo/DX [10], in the test on LoVo [11], in the test listed under Homo sapiens [4] and with LoVo/DX [13] was Active. For the same compound, the “Ratio IC50” value in [7] was 2. For the same compound, the “P-gp inhibition (active/not active)” value in the test listed under Homo sapiens [8] and in the test filed under Homo sapiens [3] was “Active” each time. Moreover, the values for the pIC50 (in test [1]; with LoVo [2]) were 5.30 and 5.60, respectively.

On to `C/C(C#CCN1CCN(Cc2ccccc2)CC1)=C\COc1ccc2ccc(=O)oc2c1`, for which the pIC50 was 4.71 in test [1] and 4.17 in the test on LoVo [2]. For the same compound, the “P-gp inhibition (active/not active)” value in the test filed under Homo sapiens [3] was “Active”.

Turning to `COc1cc2c(cc1OC)CN(CC#C/C(C)=C/COc1ccc3ccc(=O)oc3c1)CC2`, the outcome with LoVo/DX [6], in the test with LoVo [9], with LoVo/DX [10], in the test on LoVo [11] and in the test with LoVo/DX [13] was Active. Also, the Activity entry was “Dose-dependent effect” in the test with LoVo/DX [16], “Dose-dependent effect” in the test on LoVo [14] and 39% in the test with LoVo [15]. Also, the “P-gp inhibition (active/not active)” value in the test listed under Homo sapiens [8] and in the test listed under Homo sapiens [3] was “Active” each time. Further, the negative logarithm of the IC50 (pIC50) (in test [1]; in the test on LoVo [2]) was 4.97 in each case. In addition, the result in the test listed under Homo sapiens [4] was inactive.

Take `C/C(C#CCN1CCN(C(c2ccc(F)cc2)c2ccc(F)cc2)CC1)=C\COc1ccc2ccc(=O)oc2c1`: the “P-gp inhibition (active/not active)” value in the test filed under Homo sapiens [8] and in the test filed under Homo sapiens [3] was “Active” each time. Further, the pIC50 in test [1] was 4.22; in the test on LoVo [2] it was 4.33. In addition, the outcome in the test filed under Homo sapiens [4] was Active.

In the case of `COc1ccc(CCN(C)CC#C/C(C)=C/COc2ccc3ccc(=O)oc3c2)cc1OC`, the “P-gp inhibition (active/not active)” value in the test listed under Homo sapiens [8] and in the test filed under Homo sapiens [3] was “Active” each time. The figures for the pIC50 (in test [1]; in the test with LoVo [2]) were 4.81 and 4.40, respectively. In addition, the outcome in the test listed under Homo sapiens [4] was inactive. In addition, the fold change (FC) in the test listed under Homo sapiens [17] was found to be 10.

For the compound `C/C(C#CCN1CCN(C2c3ccccc3-c3ccccc32)CC1)=C\COc1ccc2ccc(=O)oc2c1`, the result in the test with LoVo [18], with LoVo/DX [6], in the test with LoVo/DX [20], in the test on LoVo [9], in the test on LoVo/DX [10] and in the test with LoVo/DX [21] was Active. Further, the result in the test on LoVo [11] and in the test filed under Homo sapiens [4] was Active. Moreover, the “Ratio IC50” value in test [19] stood at 2. For the same compound, in the test filed under Homo sapiens [8], the “P-gp inhibition (active/not active)” value was “inactive”. Besides, the pIC50 in test [1] was 5.74; with LoVo [2], 5.46. Moreover, the “fold change (FC)” value in test [22] worked out at 3. Further, the Activity with LoVo [15] stood at 72%. Besides, in the test listed under Homo sapiens [3], the “P-gp inhibition (active/not active)” value was “Active”.
